Results taken from ChEMBL document CHEMBL4706489, “Hydrogen sulfide releasing oridonin derivatives induce apoptosis through extrinsic and intrinsic pathways” (Eur J Med Chem, 2020).

Legend:
[1] = system: MCF7; assay: Antiproliferative activity against human MCF7 cells assessed as reduction in cell viability after 72 hrs by MTT assay; conditions: MCF7, 72 h
[2] = system: HepG2; assay: Induction of cell cycle arrest in human HepG2 cells assessed as accumulation at G1 phase at 0.5 uM after 48 hrs by propidium iodide staining based flow cytometric analysis (reference value: 49.46 to 50.3%); type: functional
Procedure, shortened: (§1)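 HepG2 cells were treated with 0, 0.50, 1.0 or 2.0 test agent for 48 h. Cells were washed in cold PBS and fixed in 70% ethanol at −20 °C overnight. DNA-content distribution was measured by flow cytometry. Mean ± SD, three independent experiments.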

[3] = system: K562; assay: Induction of cell cycle arrest in human K562 cells assessed as accumulation at S phase at 0.5 uM after 48 hrs by propidium iodide staining based flow cytometric analysis (reference value: 44.73 to 45.96%); type: functional
[4] = system: B16; assay: Antiproliferative activity against mouse B16 cells assessed as reduction in cell viability after 72 hrs by MTT assay; conditions: B16, 72 h
[5] = system: K562; assay: Induction of cell cycle arrest in human K562 cells assessed as accumulation at S phase at 1 uM after 48 hrs by propidium iodide staining based flow cytometric analysis (reference value: 44.73 to 45.96%); type: functional
[6] = system: HepG2; assay: Induction of cell cycle arrest in human HepG2 cells assessed as accumulation at G2 phase at 1 uM after 48 hrs by propidium iodide staining based flow cytometric analysis (reference value: 16.48 to 16.97%); type: functional
Procedure, shortened: as §1

[7] = system: HepG2; assay: Induction of cell cycle arrest in human HepG2 cells assessed as accumulation at S phase at 0.5 uM after 48 hrs by propidium iodide staining based flow cytometric analysis (reference value: 33.22 to 33.58%); type: functional
[8] = system: K562; assay: Induction of cell cycle arrest in human K562 cells assessed as accumulation at S phase at 2 uM after 48 hrs by propidium iodide staining based flow cytometric analysis (reference value: 44.73 to 45.96%); type: functional
[9] = Cytotoxicity against human PBMC cells assessed as cell viability after 72 hrs by MTT assay
[10] = system: HepG2; assay: Induction of cell cycle arrest in human HepG2 cells assessed as accumulation at S phase at 1 uM after 48 hrs by propidium iodide staining based flow cytometric analysis (reference value: 33.22 to 33.58%); type: functional
[11] = system: HepG2; assay: Induction of cell cycle arrest in human HepG2 cells assessed as accumulation at G2 phase at 0.5 uM after 48 hrs by propidium iodide staining based flow cytometric analysis (reference value: 16.48 to 16.97%); type: functional
Procedure, shortened: as §1

[12] = system: K562; assay: Induction of cell cycle arrest in human K562 cells assessed as accumulation at G2 phase at 0.5 uM after 48 hrs by propidium iodide staining based flow cytometric analysis (reference value: 10.96 to 12.03%); type: functional
[13] = system: HCT-116; assay: Antiproliferative activity against human HCT-116 cells assessed as reduction in cell viability after 72 hrs by MTT assay; conditions: HCT-116, 72 h
[14] = system: HepG2; assay: Induction of cell cycle arrest in human HepG2 cells assessed as accumulation at G1 phase at 1 uM after 48 hrs by propidium iodide staining based flow cytometric analysis (reference value: 49.46 to 50.3%); type: functional
Procedure, shortened: as §1

[15] = system: K562; assay: Induction of cell cycle arrest in human K562 cells assessed as accumulation at G1 phase at 1 uM after 48 hrs by propidium iodide staining based flow cytometric analysis (reference value: 43.24 to 43.37%); type: functional
[16] = system: K562; assay: Induction of cell cycle arrest in human K562 cells assessed as accumulation at G1 phase at 0.5 uM after 48 hrs by propidium iodide staining based flow cytometric analysis (reference value: 43.24 to 43.37%); type: functional
[17] = system: HepG2; assay: Induction of cell cycle arrest in human HepG2 cells assessed as accumulation at S phase at 2 uM after 48 hrs by propidium iodide staining based flow cytometric analysis (reference value: 33.22 to 33.58%); type: functional
[18] = system: L02; assay: Cytotoxicity against human L02 cells assessed as cell viability after 72 hrs by MTT assay; conditions: L02, 72 h
[19] = system: K562; assay: Induction of cell cycle arrest in human K562 cells assessed as accumulation at G2 phase at 1 uM after 48 hrs by propidium iodide staining based flow cytometric analysis (reference value: 10.96 to 12.03%); type: functional
[20] = system: HepG2; assay: Antiproliferative activity against human HepG2 cells assessed as reduction in cell viability after 72 hrs by MTT assay; conditions: HepG2, 72 h
[21] = system: HepG2; assay: Induction of cell cycle arrest in human HepG2 cells assessed as accumulation at G2 phase at 2 uM after 48 hrs by propidium iodide staining based flow cytometric analysis (reference value: 16.48 to 16.97%); type: functional
[22] = system: K562; assay: Induction of cell cycle arrest in human K562 cells assessed as accumulation at G1 phase at 2 uM after 48 hrs by propidium iodide staining based flow cytometric analysis (reference value: 43.24 to 43.37%); type: functional
[23] = system: K562; assay: Induction of cell cycle arrest in human K562 cells assessed as accumulation at G2 phase at 2 uM after 48 hrs by propidium iodide staining based flow cytometric analysis (reference value: 10.96 to 12.03%); type: functional
[24] = system: HepG2; assay: Induction of cell cycle arrest in human HepG2 cells assessed as accumulation at G1 phase at 2 uM after 48 hrs by propidium iodide staining based flow cytometric analysis (reference value: 49.46 to 50.3%); type: functional
Procedure, shortened: as §1

Compound: C=C1C(=O)[C@]23[C@H](O)[C@H]1CC[C@H]2[C@@]12CO[C@]3(O)[C@@H](O)[C@@H]1C(C)(C)CC[C@@H]2O [ORIDONIN]
- IC50 [1]: 13.8 µM
- Activity [2]: 57.11%
- Activity [3]: 44.1%
- IC50 [4]: 24.9 µM
- Activity [5]: 38.54%
- Activity [6]: 10.54%
- Activity [7]: 29.64%
- Activity [8]: 32.78%
- IC50 [9]: > 50 µM
- Activity [10]: 27.54%
- Activity [11]: 13.25%
- Activity [12]: 9.81%
- IC50 [13]: 11.7 µM
- Activity [14]: 61.88%
- Activity [15]: 55.67%
- Activity [16]: 46.09%
- Activity [17]: 26.2%
- IC50 [18]: 21.6 µM
- Activity [19]: 5.79%
- IC50 [20]: 8.95 µM
- Activity [21]: 5.8%
- Activity [22]: 60.6%
- Activity [23]: 6.62%
- Activity [24]: 68%
